According to ChEMBL document CHEMBL4376874, “Discovery of Potent and Selective Epidermal Growth Factor Receptor (EGFR) Bifunctional Small-Molecule Degraders” (J Med Chem, 2020):
Activity calls are given as the source filed them. The calls are words filed in the database; no cut-off is given here.

Columns and labels:
[1] = test system: NCI-H3255; assay: Effect on AKT level in human H3255 cells up to 10 uM treated 8 hrs post serum starvation measured after 16 hrs by Western blot analysis; type: ADME, cell-based; settings: nci-h3255, 16 h
[2] = target: T1, Epidermal growth factor receptor (Homo sapiens, UniProt P00533); assay: Induction of wild-type EGFR degradation in human H1299 cells at up to 10 uM treated 8 hrs post serum starvation measured after 16 hrs by Western blot analysis; type: cell-based
T1 sequence (P00533 whole entry): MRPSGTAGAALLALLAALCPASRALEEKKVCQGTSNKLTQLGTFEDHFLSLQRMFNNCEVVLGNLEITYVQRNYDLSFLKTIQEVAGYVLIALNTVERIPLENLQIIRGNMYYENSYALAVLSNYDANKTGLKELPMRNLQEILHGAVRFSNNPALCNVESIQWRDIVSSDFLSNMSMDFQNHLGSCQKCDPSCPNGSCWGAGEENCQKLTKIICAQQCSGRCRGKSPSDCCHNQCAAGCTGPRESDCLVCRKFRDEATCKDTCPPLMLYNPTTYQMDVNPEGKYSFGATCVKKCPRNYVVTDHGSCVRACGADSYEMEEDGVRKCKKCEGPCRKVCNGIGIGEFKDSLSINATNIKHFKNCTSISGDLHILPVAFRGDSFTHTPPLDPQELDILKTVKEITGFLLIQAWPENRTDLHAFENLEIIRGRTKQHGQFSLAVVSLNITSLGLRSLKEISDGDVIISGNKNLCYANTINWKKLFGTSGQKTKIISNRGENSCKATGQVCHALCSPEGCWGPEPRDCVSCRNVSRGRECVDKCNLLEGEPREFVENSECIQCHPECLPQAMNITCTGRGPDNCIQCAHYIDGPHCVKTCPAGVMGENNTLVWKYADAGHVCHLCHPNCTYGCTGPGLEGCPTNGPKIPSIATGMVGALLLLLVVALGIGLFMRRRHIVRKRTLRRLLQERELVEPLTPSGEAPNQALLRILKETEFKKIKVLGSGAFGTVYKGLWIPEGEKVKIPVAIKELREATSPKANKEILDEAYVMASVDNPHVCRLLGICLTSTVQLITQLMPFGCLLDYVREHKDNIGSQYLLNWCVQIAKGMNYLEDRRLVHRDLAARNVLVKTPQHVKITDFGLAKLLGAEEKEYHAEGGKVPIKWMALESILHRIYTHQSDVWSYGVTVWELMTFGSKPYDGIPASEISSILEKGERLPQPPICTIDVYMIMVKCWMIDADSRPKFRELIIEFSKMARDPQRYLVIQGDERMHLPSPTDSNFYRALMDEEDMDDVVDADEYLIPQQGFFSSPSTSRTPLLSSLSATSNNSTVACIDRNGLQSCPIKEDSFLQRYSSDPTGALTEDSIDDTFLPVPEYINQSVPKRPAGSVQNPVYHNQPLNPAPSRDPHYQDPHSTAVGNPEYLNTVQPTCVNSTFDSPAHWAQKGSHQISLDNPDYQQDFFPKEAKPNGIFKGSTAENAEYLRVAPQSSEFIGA

[3] = test system: Protein cereblon/Epidermal growth factor receptor (Homo sapiens), P00533+Q96SW2 [L858R]; assay: Protac activity at CRBN/EGFR L858R mutant in human H3255 cells assessed as induction of EGFR degradation at 100 nM measured after 8 hrs in presence of EGFR inhibitor gefitinib by Western blot analysis; type: cell-based
[4] = test system: Protein cereblon/Epidermal growth factor receptor (Homo sapiens), P00533+Q96SW2 [UNDEFINED MUTATION]; assay: Protac activity at CRBN/EGFR exon 19 deletion mutant in human HCC827 cells assessed as induction of EGFR degradation at >=50 nM treated 8 hrs post serum starvation measured after 16 hrs by Western blot analysis relative to control; type: cell-based
Protein cereblon/Epidermal growth factor receptor (Homo sapiens), P00533+Q96SW2 [UNDEFINED MUTATION], sequence (P00533 whole entry, looked up, stated change not applied): as the sequence (P00533 whole entry) above
Protein cereblon/Epidermal growth factor receptor (Homo sapiens), P00533+Q96SW2 [UNDEFINED MUTATION], sequence (Q96SW2 whole entry, looked up, stated change not applied): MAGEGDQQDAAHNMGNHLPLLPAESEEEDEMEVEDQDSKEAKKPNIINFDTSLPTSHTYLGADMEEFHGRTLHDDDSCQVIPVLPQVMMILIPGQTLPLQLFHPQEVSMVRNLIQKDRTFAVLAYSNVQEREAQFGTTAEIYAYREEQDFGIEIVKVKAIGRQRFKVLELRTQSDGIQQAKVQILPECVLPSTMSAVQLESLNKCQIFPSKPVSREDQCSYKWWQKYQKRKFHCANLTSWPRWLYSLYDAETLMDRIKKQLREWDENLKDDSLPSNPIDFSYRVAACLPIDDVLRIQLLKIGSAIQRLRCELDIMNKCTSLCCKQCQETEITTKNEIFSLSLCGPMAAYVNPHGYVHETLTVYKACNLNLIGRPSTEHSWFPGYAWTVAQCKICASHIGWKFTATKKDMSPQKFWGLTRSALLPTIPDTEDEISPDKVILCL
In short: (§1)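 Cultured to 80% confluence in RPMI/1640 with 20% FBS at 37 °C and 5% CO2, then switched to serum-free medium for 8 h. Degraders were added over a concentration range up to 10 μM for 16 h, with gefitinib at 1 μM as reference. Lysates in Laemmli buffer were immunoblotted for EGFR, p-EGFR and p-AKT. DC50 came from band quantification by nonlinear regression (variable slope).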

[5] = test system: Protein cereblon/Epidermal growth factor receptor (Homo sapiens), P00533+Q96SW2 [L858R]; assay: Protac activity at CRBN/EGFR L858R mutant in human H3255 cells assessed as induction of EGFR degradation at 0.1 to 1 uM incubated for 8 hrs in absence of FBS by Western blot analysis; type: cell-based
[6] = test system: Protein cereblon/Epidermal growth factor receptor (Homo sapiens), P00533+Q96SW2 [L858R]; assay: Reversible protac activity at CRBN/EGFR L858R mutant in human H3255 cells assessed as recovery of EGFR degradation at 100 nM preincubated for 12 hrs followed by compound washout and measured up to 48 hrs by Western blot analysis; type: cell-based
In short: (§2)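 Cells were serum-starved 8 h, then given degrader for 12 h. They were washed three times with PBS and harvested at the indicated time points after washout. EGFR, p-EGFR and p-AKT were read by Western blot.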

[7] = test system: Protein cereblon/Epidermal growth factor receptor (Homo sapiens), P00533+Q96SW2 [L858R]; assay: Protac activity at CRBN/EGFR L858R mutant in human H3255 cells assessed as reduction in AKT phosphorylation at 100 nM treated 8 hrs post serum starvation by Western blot analysis; type: cell-based; settings: TDE = time-dependent effect
In short: (§3)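 After 8 h serum starvation, cells got 100 nM degrader and were collected at serial time points for Western blot of EGFR and downstream signaling.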

[8] = test system: Protein cereblon/Epidermal growth factor receptor (Homo sapiens), P00533+Q96SW2 [UNDEFINED MUTATION]; assay: Reversible protac activity at CRBN/EGFR exon 19 deletion mutant in human HCC827 cells assessed as recovery of AKT phosphorylation at 100 nM preincubated for 12 hrs followed by compound washout and measured after 48 hrs by Western blot analysis
[9] = Cmax in Swiss albino mouse at 50 mg/kg, ip measured after 8 hrs; type: ADME, organism-based; set-up: dose 50 mg/kg, route intraperitoneal; settings: in vivo
[10] = test system: Protein cereblon/Epidermal growth factor receptor (Homo sapiens), P00533+Q96SW2 [UNDEFINED MUTATION]; assay: Reversible protac activity at CRBN/EGFR exon 19 deletion mutant in human HCC827 cells assessed as recovery of EGFR degradation at 100 nM preincubated for 12 hrs followed by compound washout and measured after 24 hrs by Western blot analysis; type: cell-based; in short: as §2
[11] = test system: Protein cereblon/Epidermal growth factor receptor (Homo sapiens), P00533+Q96SW2 [UNDEFINED MUTATION]; assay: Protac activity at CRBN/EGFR exon 19 deletion mutant in human HCC827 cells assessed as reduction in EGFR autophosphorylation up to 10 uM treated 8 hrs post serum starvation measured after 16 hrs by Western blot analysis; type: cell-based; in short: as §1
[12] = target: T1, Epidermal growth factor receptor; assay: Induction of wild-type EGFR degradation in human OVCAR8 cells at up to 10 uM treated 8 hrs post serum starvation measured after 16 hrs by Western blot analysis; type: cell-based
[13] = test system: Protein cereblon/Epidermal growth factor receptor (Homo sapiens), P00533+Q96SW2 [UNDEFINED MUTATION]; assay: Protac activity at CRBN/EGFR exon 19 deletion mutant in human HCC827 cells assessed as induction of EGFR degradation at 10 uM treated 8 hrs post serum starvation measured after 16 hrs by Western blot analysis relative to control; type: cell-based; in short: as §1
[14] = test system: Protein cereblon/Epidermal growth factor receptor (Homo sapiens), P00533+Q96SW2 [L858R]; assay: Protac activity at CRBN/EGFR L858R mutant in human H3255 cells assessed as induction of EGFR degradation at 100 nM measured after 8 hrs in presence of CRBN E3 ligase binder thalidomide by Western blot analysis; type: cell-based
[15] = test system: Protein cereblon/Epidermal growth factor receptor (Homo sapiens), P00533+Q96SW2 [UNDEFINED MUTATION]; assay: Protac activity at CRBN/EGFR exon 19 deletion mutant in human HCC827 cells assessed as reduction in AKT phosphorylation up to 10 uM treated 8 hrs post serum starvation measured after 16 hrs by Western blot analysis; type: cell-based; in short: as §1
[16] = test system: Protein cereblon/Epidermal growth factor receptor (Homo sapiens), P00533+Q96SW2 [UNDEFINED MUTATION]; assay: Protac activity at CRBN/EGFR exon 19 deletion mutant in human HCC827 cells assessed as induction of EGFR degradation at 0.1 to 1 uM incubated for 8 hrs in absence of FBS by Western blot analysis; type: cell-based
[17] = test system: Protein cereblon/Epidermal growth factor receptor (Homo sapiens), P00533+Q96SW2 [L858R]; assay: Protac activity at CRBN/EGFR L858R mutant in human H3255 cells assessed as reduction in EGFR autophosphorylation up to 10 uM treated 8 hrs post serum starvation measured after 16 hrs by Western blot analysis; type: cell-based; in short: as §1
[18] = test system: Protein cereblon/Epidermal growth factor receptor (Homo sapiens), P00533+Q96SW2 [L858R]; assay: Protac activity at CRBN/EGFR L858R mutant in human H3255 cells assessed as induction of EGFR degradation at >=50 nM treated 8 hrs post serum starvation measured after 16 hrs by Western blot analysis relative to control; type: cell-based; in short: as §1
[19] = test system: Protein cereblon/Epidermal growth factor receptor (Homo sapiens), P00533+Q96SW2 [UNDEFINED MUTATION]; assay: Protac activity at CRBN/EGFR exon 19 deletion mutant in human HCC827 cells assessed as induction of EGFR degradation at 100 nM measured after 16 hrs by LC-MS analysis relative to control; type: cell-based
[20] = test system: Protein cereblon/Epidermal growth factor receptor (Homo sapiens), P00533+Q96SW2 [L858R]; assay: Protac activity at CRBN/EGFR L858R mutant in human H3255 cells assessed as induction of EGFR degradation at 100 nM treated 8 hrs post serum starvation by Western blot analysis; type: cell-based; settings: TDE = time-dependent effect; in short: as §3
[21] = Toxicity in Swiss albino mouse assessed as clinical changes at 50 mg/kg, ip; type: organism-based; settings: in vivo
[22] = test system: HCC827; assay: Down regulation of NELFE expression in human HCC827 cells at 100 nM measured after 16 hrs by LC-MS analysis; type: functional, cell-based
In short: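 HCC-827 cells serum-starved 8 h, then treated at 100 nM for 16 h. Collected for label-free quantitative LC–MS proteomics; LFQ intensity compared between treated and control groups; three independent experiments.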

[23] = test system: Protein cereblon/Epidermal growth factor receptor (Homo sapiens), P00533+Q96SW2 [L858R]; assay: Protac activity at CRBN/EGFR L858R mutant in human H3255 cells assessed as induction of EGFR degradation treated 8 hrs post serum starvation measured after 16 hrs by Western blot analysis; type: cell-based
[24] = test system: NCI-H3255; assay: Antiproliferative activity against human H3255 cells measured after 3 days by CCK8 assay; type: functional, cell-based
In short: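 H3255 cells seeded 4000/well the night before, then exposed to serial dilutions for 3 days. Growth read by Cell Counting Kit-8; three independent experiments. IC50 from nonlinear regression (log inhibitor vs response, variable slope).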

[25] = test system: HCC827; assay: Effect on AKT level in human HCC827 cells up to 10 uM treated 8 hrs post serum starvation measured after 16 hrs by Western blot analysis; type: ADME, cell-based; settings: hcc827, 16 h

For `COc1cc2ncnc(Nc3ccc(F)c(Cl)c3)c2cc1OCCCN1CCN(CCC(=O)NCCCCCCCCOc2cccc3c2C(=O)N(C2CCC(=O)NC2=O)C3=O)CC1` (stereo not given), the Activity [1] was “Non-Toxic”, the Activity [2] was “Not Active” and the Activity [3] was “inactive”. For the same compound, the %max [4] was greater than 95%, the Activity [5] was “Active” and the Activity [6] was “Active”. The Activity [7] was “Tde”, the Activity [8] was “Active” and the Cmax [9] was 500 nM. The Activity [10] was “Active”, the Activity [11] was “Active” and the Activity [12] was “Not Active”. For the same compound, the Activity [13] was “inactive”, the Activity [14] was “inactive” and the Activity [15] was “Active”. The Activity [16] was “Active”, the Activity [17] was “Active” and the %max [18] was greater than 95%. The Activity [19] was greater than 75%, the Activity [20] was “Tde” and the Activity [21] was “Non-Toxic”. For the same compound, the Activity [22] was “Active”, the Activity [23] was “Dose-dependent effect” and the Activity [24] was “Active”. The Activity [25] was “Non-Toxic”.
